Experimental data of several laboratories.
Lines come from different studies, so protocols differ.
WDR5: WD repeat-containing protein 5 (WDR5, Homo sapiens, UniProt P61964)
PRKCE: Protein kinase C epsilon type (PRKCE, Homo sapiens, UniProt Q02156)
OfChi-h: Chitinase (OfChi-h, Ostrinia furnacalis, UniProt Q4AE59)
HDAC7: Histone deacetylase 7 (HDAC7, Homo sapiens, UniProt Q8WUI4)

`C[C@@H]1CN(c2ccc(-c3cc(C(=O)NCCOCCOCCOCCOCCNC(=O)Cn4cc(-c5[nH]cc(C(=O)N[C@@H](CC(N)=O)c6ccc(F)c(Cl)c6)c5-c5ccc(Cl)cc5F)cn4)ccc3F)cc2NC(=O)c2c[nH]c(=O)cc2C(F)(F)F)C[C@H](C)N1C` has a ΔTm of 13.4 °C (WDR5; thermal stability, DSF; 5.5 µM).
The remaining binding of `Cc1cc([C@@H](C)Nc2ccccc2C(=O)O)c2nc(N3CCC(F)(F)CC3)c(C#N)c(=O)n2c1` is reported as 100% (PRKCE; binding, competition with immobilised ligand; 1 µM).
`CN(C)c1nc(NCc2cccc(F)c2)c(/N=N/c2ccc(Cl)cc2)c(N(C)C)n1` gave an inhibition of 82.7% (OfChi-h; enzyme activity, inhibitor, fluorescence; 1 µM).
For `CNc1ncc2c(/C=C/C(=O)N3CCC(OC)CC3)nn(Cc3cccc(C(F)(F)F)c3)c2n1`, the remaining activity was 99% (PRKCE; enzyme activity, inhibitor, radiometric; 1 µM).
`O=C(NO)c1cc(F)cc(OS(=O)(=O)Oc2ccccc2)c1` has an inhibition of 47% (HDAC7; enzyme activity, inhibitor, fluorescence; 10 µM).
With `C[C@@H]1CN(c2ccc(-c3cc(C(=O)NCCOCCOCCOCCOCCOCCOCCOCCOCCOCCNC(=O)/C=C/c4[nH]cc(C(=O)N[C@@H](CC(N)=O)c5ccc(F)c(Cl)c5)c4-c4ccc(Cl)cc4F)ccc3F)cc2NC(=O)c2c[nH]c(=O)cc2C(F)(F)F)C[C@H](C)N1C` the ΔTm was 8.9 °C (WDR5; thermal stability, DSF; 5.5 µM).
With `C=CS(=O)(=O)c1ccc(Nc2nc(OCC3CCCCC3)c3nc[nH]c3n2)cc1` the koff was 0.0439 s⁻¹ (Gasdermin-D (GSDMD, Homo sapiens, UniProt P57764); binding, BLI).
With `CN(C)c1nc(NCc2ccc(OC(F)(F)F)cc2)c(/N=N/c2ccc(Cl)cc2)c(N(C)C)n1` the inhibition was 85% (OfChi-h; enzyme activity, inhibitor, fluorescence; 1 µM).
With `COc1ccc(S(=O)(=O)N(CC(=O)NO)CC(C)C)cc1` the inhibition was 60.9% (72 kDa type IV collagenase (MMP2, Homo sapiens, UniProt P08253); enzyme activity, inhibitor; 0.5 µM).
For `CC(C)OC(=O)CNc1cccc(CN(Cc2ccc(-n3cccn3)cc2)S(=O)(=O)c2cccnc2)n1`, the inhibition was 2% (Beta-2 adrenergic receptor (ADRB2, Homo sapiens, UniProt P07550); ligand displacement, radioligand; 10 µM).
`C=CC(=O)N1CCC(COCC(=O)N2CCN(c3nc(-c4cnc(N)nc4C(F)F)nc(N4CCOC[C@@H]4C)n3)CC2)CC1` has a remaining binding of 99% (Epithelial discoidin domain-containing receptor 1 (DDR1, Homo sapiens, UniProt Q08345); binding, competition with immobilised ligand; 1 µM).
`COc1cc(-c2cncc3c2CN(C)Cc2cc(N4CCNCC4)ccc2-3)cc(OC)c1OC` has a remaining activity of 112% (G protein-coupled receptor kinase 6 (GRK6, Homo sapiens, UniProt P43250); enzyme activity, inhibitor; 1 µM).
For `O=C(/C=C/c1cccc(OS(=O)(=O)Oc2ccc(C(F)(F)F)cc2)c1)NO`, the inhibition was 30% (HDAC7; enzyme activity, inhibitor, fluorescence; 10 µM).
